tested on: not listed separately; assay: Stability of the compound assessed as drug degradation by HPLC analysis; assay type: physicochemical; details: not given; call rule not given here

Row | SMILES | Stability
1 | O=C(N[C@H](CO)C(=O)O)c1nc(NC[C@H](O)CO)c(C(=O)N[C@H](CO)C(=O)O)nc1NC[C@H](O)CO | Stable
2 | O=C(NCC(O)CO)c1nc(NC[C@H](O)CO)c(C(=O)NCC(O)CO)nc1NC[C@H](O)CO (stereo not given in full) | Stable

Second part, the molecule after the results:

Row | Stability | SMILES
3 | Stable | Nc1nc(C(=O)N[C@H](CO)C(=O)O)c(N)nc1C(=O)N[C@H](CO)C(=O)O [RELMAPIRAZIN]
4 | Stable | Nc1nc(C(=O)N[C@@H](CO)C(=O)O)c(N)nc1C(=O)N[C@@H](CO)C(=O)O

tested on: not listed separately; assay: Terminal half life in Sprague-Dawley rat plasma […]; assay type: ADME, organism-based; details: read-out: beta t1/2
Outline: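 Male Sprague Dawley rats (330-380 g), Inactin ip, tracheotomized, with femoral vein dosing and femoral artery sampling catheters. Dose was 1 mL of 2 mM agent; about 200 μL blood taken at 0-120 min (10 points). Plasma measured by HPLC with fluorescence detection against external standards. Terminal-phase half-life from two-compartment modeling; mean ± SEM, n=4-8.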

Row | SMILES | half-life [min]
5 | O=C(N[C@H](CO)C(=O)O)c1nc(NC[C@H](O)CO)c(C(=O)N[C@H](CO)C(=O)O)nc1NC[C@H](O)CO | 20
6 | O=C(NCC(O)CO)c1nc(NC[C@H](O)CO)c(C(=O)NCC(O)CO)nc1NC[C@H](O)CO (stereo not given in full) | 19
7 | CNC(=O)c1c(I)c(NC(C)=O)c(I)c(C(=O)O)c1I [IOTHALAMIC ACID] | 32

Results, then the molecule that gave them:

Row | half-life [min] | SMILES
8 | 29 | Nc1nc(C(=O)N[C@H](CO)C(=O)O)c(N)nc1C(=O)N[C@H](CO)C(=O)O [RELMAPIRAZIN]
9 | 36 | Nc1nc(C(=O)N[C@@H](CO)C(=O)O)c(N)nc1C(=O)N[C@@H](CO)C(=O)O

tested on: not listed separately; assay: Drug excretion in Sprague-Dawley rat urine after 6 hrs; assay type: ADME; details: not given
Outline: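 Test agent (1 mL, 2 mM in PBS) given by tail vein to conscious restrained rats in metabolic cages, urine collected at 2, 4 and 6 h with cage washes; or to rats anesthetized with Inactin 100 mg/kg ip, tracheotomized, kept on 37 °C pad, with bladder urine drawn at 6 h. Urine level by HPLC with fluorescence detection against external standards; %ID from mass balance; mean ± SEM, n=3-6.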

Row | SMILES | urinary excretion (% of injected dose) at 6 h [% ID]
10 | O=C(NCC(O)CO)c1nc(NC[C@@H](O)CO)c(C(=O)NCC(O)CO)nc1NC[C@@H](O)CO (stereo not given in full) | 87
11 | O=C(N[C@H](CO)C(=O)O)c1nc(NC[C@H](O)CO)c(C(=O)N[C@H](CO)C(=O)O)nc1NC[C@H](O)CO | 85
12 | NC(=O)c1nc(NC[C@H](O)CO)c(C(N)=O)nc1NC[C@H](O)CO | 25
13 | O=C(NCC(O)CO)c1nc(NC[C@H](O)CO)c(C(=O)NCC(O)CO)nc1NC[C@H](O)CO (stereo not given in full) | 88
14 | Nc1nc(C(=O)NCC(O)CO)c(N)nc1C(=O)NCC(O)CO (stereo not given) | 61
15 | CNC(=O)c1c(I)c(NC(C)=O)c(I)c(C(=O)O)c1I [IOTHALAMIC ACID] | 80

The remaining lines, values ahead:

Row | urinary excretion (% of injected dose) at 6 h [% ID] | SMILES
16 | 90 | Nc1nc(C(=O)N[C@H](CO)C(=O)O)c(N)nc1C(=O)N[C@H](CO)C(=O)O [RELMAPIRAZIN]
17 | 61 | Nc1nc(C(=O)N[C@H](CC(=O)O)C(=O)O)c(N)nc1C(=O)N[C@H](CC(=O)O)C(=O)O
18 | 82 | Nc1nc(C(=O)N[C@@H](CO)C(=O)O)c(N)nc1C(=O)N[C@@H](CO)C(=O)O

tested on: not listed separately; assay: Plasma protein binding in rat at 20 uM after 1 hr by HPLC analysis; assay type: ADME, cell-free; details: read-out: PPB (converted)
Outline: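 20 μM compound in rat plasma, 37 °C for 1 h. Free fraction separated by 30 kDa MWCO centrifugal ultrafiltration and quantified by HPLC with fluorescence detection against external calibration standards.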

Row | SMILES | fraction unbound at 1 h, 20 µM
19 | O=C(NCC(O)CO)c1nc(NC[C@@H](O)CO)c(C(=O)NCC(O)CO)nc1NC[C@@H](O)CO (stereo not given in full) | 0.96
20 | Nc1nc(C(=O)NCCO)c(N)nc1C(=O)NCCO | 0.88
21 | O=C(N[C@H](CO)C(=O)O)c1nc(NC[C@H](O)CO)c(C(=O)N[C@H](CO)C(=O)O)nc1NC[C@H](O)CO | 1
22 | CCCNc1nc(C(=O)N[C@H](CO)C(=O)O)c(NCCC)nc1C(=O)N[C@H](CO)C(=O)O | 0.26
23 | NC(=O)c1nc(NC[C@H](O)CO)c(C(N)=O)nc1NC[C@H](O)CO | 0.85
24 | O=C(NCC(O)CO)c1nc(NC[C@H](O)CO)c(C(=O)NCC(O)CO)nc1NC[C@H](O)CO (stereo not given in full) | 0.94
25 | Nc1nc(C(=O)NCC(O)CO)c(N)nc1C(=O)NCC(O)CO (stereo not given) | 0.98
26 | CNC(=O)c1c(I)c(NC(C)=O)c(I)c(C(=O)O)c1I [IOTHALAMIC ACID] | 0.9

Second part, the molecule after the results:

Row | fraction unbound at 1 h, 20 µM | SMILES
27 | 1 | Nc1nc(C(=O)N[C@H](CO)C(=O)O)c(N)nc1C(=O)N[C@H](CO)C(=O)O [RELMAPIRAZIN]
28 | 1 | Nc1nc(C(=O)N[C@H](CC(=O)O)C(=O)O)c(N)nc1C(=O)N[C@H](CC(=O)O)C(=O)O
29 | 1 | Nc1nc(C(=O)N[C@@H](CO)C(=O)O)c(N)nc1C(=O)N[C@@H](CO)C(=O)O

species: Mus musculus; assay: Drug uptake in mouse bladder at 300 uL after 60 mins by real-time fluorescence analysis; details: in vivo, 1 h

Row | Drug uptake | SMILES
30 | Active | O=C(NCC(O)CO)c1nc(NC[C@H](O)CO)c(C(=O)NCC(O)CO)nc1NC[C@H](O)CO (stereo not given in full)

tested on: Rattus norvegicus; assay: Plasma clearance in Sprague-Dawley rat in presence of 70 mg/kg probenecid administered 10 mins prior to compound treatment; details: in vivo

Row | SMILES | CL
31 | O=C(N[C@H](CO)C(=O)O)c1nc(NC[C@H](O)CO)c(C(=O)N[C@H](CO)C(=O)O)nc1NC[C@H](O)CO | Active
32 | O=C(NCC(O)CO)c1nc(NC[C@H](O)CO)c(C(=O)NCC(O)CO)nc1NC[C@H](O)CO (stereo not given in full) | Active
33 | CNC(=O)c1c(I)c(NC(C)=O)c(I)c(C(=O)O)c1I [IOTHALAMIC ACID] | Active

Further lines, results first:

Row | CL | SMILES
34 | Active | Nc1nc(C(=O)N[C@H](CO)C(=O)O)c(N)nc1C(=O)N[C@H](CO)C(=O)O [RELMAPIRAZIN]
35 | Not Active | Nc1nc(C(=O)N[C@@H](CO)C(=O)O)c(N)nc1C(=O)N[C@@H](CO)C(=O)O

From ChEMBL document CHEMBL1949589, “Hydrophilic pyrazine dyes as exogenous fluorescent tracer agents for real-time point-of-care measurement of glomerular filtration rate” (J Med Chem, 2011)
